According to ChEMBL document CHEMBL1125368, “Thiophene systems. 14. Synthesis and antihypertensive activity of novel 7-(cyclic amido)-6-hydroxythieno[3,2-b]pyrans and related compounds as new potassium channel activators” (1992):

Key:
Format in all cases: functional
[1] = species on record: Oryctolagus cuniculus; test: The compound was tested for increase in [86Rb+] efflux in rabbit isolated mesenteric artery over basal rate at a concentration of 10 uM
Method in brief: (§1)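 Vessel rings from freshly killed rabbits, held on steel wires in physiological buffer at 37 °C gassed with 95% O2/5% CO2. Rings loaded with 86Rb (4-5 μCi/mL) for 3-4 h, then moved in pairs through 4 mL buffer tubes every 10 min. Basal efflux taken over 30-40 min, followed by test compound in about five vials, then compound-free washout for 10-20 min. Efflux aliquots and overnight-digested tissue counted by liquid scintillation.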

[2] = tested on: Rattus norvegicus; test: The compound was tested for antihypertensive activity measured as maximal change in mean arterial blood pressure(MAP), after oral administration of 1 mg/kg of the compound.
Method in brief: (§2)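 Conscious SHR with an arterial catheter exteriorized at the nape, held in Bollman restraint cages after a 60-min postsurgical recovery. Only rats with MAP >150 mmHg were used. Single oral gavage dose in distilled water (range 0.003-20 mg/kg), pressure monitored continuously for 4 h by transducer. Maximal % change from predrug MAP over 240 min, N ≥ six rats. ED30 from regression over the linear part of the dose-response, with 95% confidence limits.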

[3] = species on record: Oryctolagus cuniculus; test: The compound was tested for increase in [86Rb+] efflux in rabbit isolated mesenteric artery over basal rate at a concentration of 30 uM.; method in brief: as §1
[4] = species on record: Oryctolagus cuniculus; test: The compound was tested for increase in [86Rb+] efflux in rabbit isolated mesenteric artery over basal rate at a concentration of 100 uM; method in brief: as §1
[5] = tested on: Rattus norvegicus; test: Maximal change in rat mean arterial blood pressure after 20 mg/kg p.o.; details: route oral; method in brief: as §2
[6] = species on record: Rattus norvegicus; test: The compound was tested for 30% reduction in mean arterial blood pressure(MAP); method in brief: as §2
[7] = species on record: Oryctolagus cuniculus; test: The compound was tested for increase in [86Rb+] efflux in rabbit isolated mesenteric artery over basal rate at a concentration of 1 uM.; method in brief: as §1
[8] = species on record: Oryctolagus cuniculus; test: The compound was tested for increase in [86Rb+] efflux in rabbit isolated mesenteric artery over basal rate at a concentration of 10 uM.; method in brief: as §1
[9] = species on record: Oryctolagus cuniculus; test: The compound was tested for increase in [86Rb+] efflux in rabbit isolated mesenteric artery over basal rate at a concentration of 100 uM.; method in brief: as §1
[10] = species on record: Oryctolagus cuniculus; test: The compound was tested for increase in [86Rb+] efflux in rabbit isolated mesenteric artery over basal rate at a concentration of 3 uM; method in brief: as §1
[11] = species on record: Oryctolagus cuniculus; test: The compound was tested for increase in [86Rb+] efflux in rabbit isolated mesenteric artery over basal rate at a concentration of 30 uM; method in brief: as §1
[12] = species on record: Oryctolagus cuniculus; test: The compound was tested for increase in [86Rb+] efflux in rabbit isolated mesenteric artery over basal rate at a concentration of 3 uM.; method in brief: as §1
[13] = species on record: Oryctolagus cuniculus; test: The compound was tested for increase in [86Rb+] efflux in rabbit isolated mesenteric artery over basal rate at a concentration of 100 uM( Values in parentheses indicates 95%confidence limits); method in brief: as §1
[14] = tested on: Rattus norvegicus; test: The compound was tested for antihypertensive activity measured as maximal change in mean arterial blood pressure(MAP), after oral administration of 20 mg/kg of the compound.; method in brief: as §2
[15] = Rattus norvegicus, Arterial blood, read-out: ED30

CC1(C)Oc2cc(C(=O)c3ccccc3)sc2[C@@H](N2CCCC2=O)[C@@H]1O
Increase [1]: 0% | Change [2]: -4% | Increase [3]: 33% | Increase [4]: 58% | Change [5]: -50%

CC1(C)Oc2cc([N+](=O)[O-])sc2[C@@H](N2CCCCC2=O)[C@@H]1O (stereo in doubt; 41)
ED30 [6]: 0.013 mg/kg | Increase [7]: 26% | Increase [8]: 80% | Change ([2]; 1 mg/kg): -63% | Increase [3]: 91% | Increase [9]: 53% | Increase [10]: 66%

CC1(C)Oc2cc(C(N)=O)sc2[C@@H](N2CCCCC2=O)[C@@H]1O
ED30 [6, 15]: 0.2 mg/kg | Increase [1]: 73% | Increase [3]: 75% | Increase [4]: 92% | Change [5]: -68%

CC1(C)Oc2cc([N+](=O)[O-])sc2[C@@H](N2CCCCC2=O)[C@@H]1O (stereo in doubt; 32)
ED30 [6]: 0.015 mg/kg | Increase [1]: 56% | Increase [11]: 60% | Change [5]: -65% | Increase [12]: 41%

CC1(C)Oc2ccc(C#N)cc2[C@@H](N2CCCC2=O)[C@@H]1O [LEVCROMAKALIM]
ED30 [6, 15]: 0.19 mg/kg | Increase [1]: 46% | Increase [11]: 73% | Increase [13]: 104% | Increase [10]: 41%

COC(=O)c1cc2c(s1)[C@@H](N1CCCC1=O)[C@H](O)C(C)(C)O2
Change [5]: -31%

CC1(C)C=C(N2CCCCC2=O)c2sc([N+](=O)[O-])cc2O1
Change [5]: -5%

CC1(C)Oc2cc(Br)sc2[C@@H](N2CCCC2=O)[C@@H]1O
Increase [1]: 65% | Increase [11]: 64% | Change [2]: -3% | Increase [4]: 90% | Change [5]: -43%

CC1(C)Oc2cc([N+](=O)[O-])sc2[C@@H](n2ccccc2=O)[C@@H]1O
Increase [11]: 0% | Change [2]: -10% | Change [14]: -57%

CN(C)C(=O)c1cc2c(s1)[C@@H](N1CCCCC1=O)[C@H](O)C(C)(C)O2
Change [2]: -7% | Increase [4]: 32% | Change [14]: -63%

CC(=O)c1cc2c(s1)[C@@H](N1CCCC1=O)[C@H](O)C(C)(C)O2
ED30 [6, 15]: 0.2 mg/kg | Increase [1]: 37% | Increase [11]: 40% | Increase [4]: 57% | Change [5]: -62%

CC1(C)Oc2cc([N+](=O)[O-])sc2[C@@H](N2CCCNC2=O)[C@@H]1O
Change [14]: -7%

CC1(C)Oc2cc([N+](=O)[O-])sc2[C@@H](N2Cc3ccccc3C2=O)[C@@H]1O
ED30 [6, 15]: 0.22 mg/kg | Change [2]: -58% | Change [5]: -61%

CC1(C)Oc2cc(C(=O)C(F)(F)F)sc2[C@@H](N2CCCC2=O)[C@@H]1O
Change [2]: -55% | Change [5]: -68%

CC1(C)C=C(n2ccccc2=O)c2sc([N+](=O)[O-])cc2O1
Change [5]: -14%

CC1(C)C=C(n2ccccc2=O)c2cc(C#N)ccc2O1 [BIMAKALIM]
ED30 [6, 15]: 0.01 mg/kg

CC(=O)c1cc2c(s1)[C@@H](N1CCCCC1=O)[C@H](O)C(C)(C)O2
ED30 [6, 15]: 0.09 mg/kg | Increase [1]: 13% | Increase [11]: 38% | Increase [4]: 26% | Change [5]: -67%

CC1(C)Oc2cc([N+](=O)[O-])sc2[C@@H](N2CCNC2=O)[C@@H]1O
Change [14]: -3%

CC1(C)Oc2ccsc2[C@@H](N2CCCCC2=O)[C@@H]1O
Increase [1]: 7% | Increase [3]: 26% | Increase [4]: 40% | Change [5]: -53%

CC1(C)Oc2cc([N+](=O)[O-])sc2[C@@H](N2CCCCC2=O)[C@@H]1O (stereo in doubt; 40)
ED30 [6]: 1.9 mg/kg | Increase [1]: 19% | Increase [7]: 2% | Change ([2]; 1 mg/kg): -19% | Increase [3]: 11% | Increase [4]: 19%

COC(=O)c1cc2c(s1)[C@@H](N1CCCCC1=O)[C@H](O)C(C)(C)O2
Increase [3]: 51% | Increase [4]: 63% | Change [5]: -37%

CC1(C)Oc2ccsc2[C@@H](N2CCCC2)[C@@H]1O
Increase [4]: 0% | Change [5]: -14%

CC1(C)Oc2ccsc2[C@@H](N2CCCCC2)[C@@H]1O
Increase [4]: 0% | Change [5]: -6%

CC1(C)Oc2cc(Br)sc2[C@@H](N2CCCCC2=O)[C@@H]1O
Increase [11]: 42% | Change [5]: -64%

CC1(C)Oc2ccsc2[C@@H](N2CCCCCC2=O)[C@@H]1O
Increase [4]: 0% | Change [14]: -12%

CC1(C)Oc2cc(C(=O)O)sc2[C@@H](N2CCCCC2=O)[C@@H]1O
Change [14]: -9%

CC1(C)Oc2cc([N+](=O)[O-])sc2[C@@H](N2CC(=O)NCC2=O)[C@@H]1O
Increase [4]: 0% | Change [14]: -4%

CC1(C)Oc2cc([N+](=O)[O-])sc2[C@@H](N2CCCC2=O)[C@@H]1O
ED30 [6, 15]: 0.19 mg/kg | Increase [7]: 48% | Increase [8]: 67% | Increase [3]: 110% | Increase [4]: 114% | Change [5]: -60%

CC1(C)C=C(N2CCCCC2)c2sc([N+](=O)[O-])cc2O1
Change [5]: -17%

CC1(C)Oc2cc([N+](=O)[O-])sc2[C@@H](N2CCCCC2=O)[C@@H]1O (relative stereo)
Change [14]: -24%

CC1(C)Oc2cc(C#N)sc2[C@@H](N2CCCC2=O)[C@@H]1O
ED30 [6, 15]: 0.07 mg/kg | Change [5]: -67%

CC1(C)Oc2cc([N+](=O)[O-])sc2[C@@H](N2CCCCCC2=O)[C@@H]1O
Increase [11]: 25% | Change [14]: -34%

CC1(C)Oc2ccsc2[C@@H](N2CCCC2=O)[C@@H]1O
ED30 [6, 15]: 5.03 mg/kg | Increase [1]: 0% | Increase [3]: 8% | Increase [4]: 25% | Change [5]: -55%

Cc1cc2c(s1)[C@@H](N1CCCC1=O)[C@H](O)C(C)(C)O2
Change [5]: -28%

CC1(C)Oc2cc(C#N)sc2[C@@H](N2CCCCC2=O)[C@@H]1O
ED30 [6, 15]: 0.03 mg/kg | Increase [3]: 11% | Increase [4]: 0% | Change [14]: -66%

CNC(=O)c1cc2c(s1)[C@@H](N1CCCCC1=O)[C@H](O)C(C)(C)O2.O
Change [14]: -29% | Increase [9]: 25%

CC1(C)Oc2cc(C(=O)OCc3ccccc3)sc2[C@@H](N2CCCC2=O)[C@@H]1O
Change [5]: -14%
